Test system: MS2 coat protein
Test: apparent Kd, MS2 coat protein; higher = weaker binding; RNA-MaP array; FMN 200 µM where present
Method in brief: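 Apparent Kd: the median of filtered binding-curve fits from single clusters. Designs were transcribed on Illumina sequencing-chip clusters by stalled E. coli RNA polymerase and titrated with SNAP-549-labelled MS2 coat protein from 0.7 or 1.5 nM, doubling to 3 µM, in 100 mM Tris-HCl pH 7.5, 80 mM KCl, 4 mM MgCl2, BSA, DTT, yeast tRNA and Tween-20. Each series ran without and then with constant ligand, and green signal was normalised to red-channel RNA signal and control-cluster median Fmax.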

[1] = designed as: ON switch for flavin mononucleotide, no ligand
[2] = ligand present: flavin mononucleotide, designed as: ON switch for flavin mononucleotide
[3] = designed as: OFF switch for flavin mononucleotide, no ligand
[4] = ligand present: flavin mononucleotide, designed as: OFF switch for flavin mononucleotide

| Sequence | apparent Kd [1] [nM] | apparent Kd [2] [nM] | apparent Kd [3] [nM] | apparent Kd [4] [nM] |
| --- | --- | --- | --- | --- |
| CUUAGUUUGUAGAAGGGUGACAUGAGGAUCACCCAUGUGCGUCGCCUGGAAGACCAGGGUACGCCACAGGAUAUACAAAGUAAG | 46.7 | 23.1 | – | – |
| CUUAUGCGGCAGGAUAUCGUGCUUUUCGAGCAGCGAGAAGGGUCUACAUGAGGAUCACCCAUGUCAGUGGCUCU | – | – | 18.3 | 37.8 |
| CUUAUGUGAGGAUAUCAGUAGUGAUACGAUAGUAUUACUGCUGAGAAGGCACAUGAGGAUCACCCAUGUUCCUC | – | – | 117 | 422 |
| CUUCAGUAAGGAUAUCAGCUUAGGAGGUUGGUAAUGAGAGCUGAGAAGGUACAUGAGGAUCACCCAUGUUAGUU | – | – | 20.3 | 33 |
| CUUCGUAUAGAGGAUAUAGGAUACUUCGGUGUCCUAGAAGGCUGUACAUGAGGAUCACCCAUGUACUUCAGAUC | – | – | 12.1 | 14.3 |
| CUUCUGUAAGGAUAUGUAAAUUGCUGACCACACCAGCACCGGCAGAAGGUACAUGAGGAUCACCCAUGUGGGUU | – | – | 240 | 148 |
| CUUCUGUCAGGAUAUGCGAAUCACCACUGGGUCAGUGGUGAGCAGAAGGGACAUGAGGAUCACCCAUGUAAAGU | – | – | 36.3 | 169 |
| CUUGAAUAAGUGAGGAUAUACUGUUAGUAAUGAUUGUAGAAGGUACAUGAGGAUCACCCAUGUUUAUUCUUUAU | – | – | 15.7 | 16 |
| CUUGUACAUGAGGAUCACCCAUGUUAGGAUAUCUCGCCGUCGGCUUGCCGACGGUAUUAGAGAAGGGACUAGGG | – | – | 35.4 | 39.5 |
| CUUGUACUCGGAGGAUAUCGAUAUCAAACAUGAGGAUCACCCAUGUUGAGGAUCACACAUGUAAAUGAGAAGGCUGACGUUGCU | 22.9 | 26.3 | – | – |
| CUUGUGUUAGGAUAUGCGCCCUGAAGUAGAAGGGCCAGAGAGCAGAAGGAACAUGAGGAUCACCCAUGUGUGAC | – | – | 59.7 | 56.5 |
| CUUUAUAAUACCUCAUGUACAUGAGGAUCACCCAUGUUAACUAAGGAUAUAUAUAAAUUAAUAAUGUAGAAGGUAGUACUAUUU | – | – | 17.3 | 14.8 |
| CUUUCGUGAGGAUAUGUGGCUUCGAUCGUGAAAACGAGGCUACAGAAGGCACAUGAGGAUCACCCAUGUUCCUC | – | – | 34.4 | 454 |
| CUUUGGAUGUCAGGAUAUUGAAUCAUGGAUGGUAUCUUACAGUCUUACAUGAGGAUCACCCAUGUCGAGAAGGGAUAUCAGCUC | – | – | 6.15 | 10.5 |
| CUUUUGUGAGGAUAUCAGUAGUAAAAAAAUAAAAUUACUACUGAGAAGGCACAUGAGGAUCACCCAUGUCUUUC | – | – | 122 | 76.8 |
| CUUUUGUGAGGAUAUCAGUAGUAAAAAAAUUAAAUUACUACUGAGAAGGCACAUGAGGAUCACCCAUGUUCCUC | – | – | 39.1 | 262 |
| CUUUUGUGAGGAUAUCAGUAGUAAAUAAAUAAAAUUACUAUUGAGAAGGCACAUGAGGAUCACCCAUGUUCCUC | – | – | 34.7 | 184 |
| CUUUUGUGAGGAUAUCAGUAGUAAUACAAUAGUAUUAUUACUGAGAAGGCACAUGAGGAUCACCCAUGUUCCUC | – | – | 40.9 | 125 |
| CUUUUGUGAGGAUAUUAGUAGUAAAUAAAUAAAAUUACUACUGAGAAGGCACAUGAGGAUCACCCAUGUUCCUC | – | – | 33.7 | 317 |

| Sequence | apparent Kd [1] [nM] | apparent Kd [2] [nM] | apparent Kd [3] [nM] | apparent Kd [4] [nM] |
| --- | --- | --- | --- | --- |
| CUUUUGUGAGGAUAUUAGUAGUAAAUAAAUAAAAUUAUUACUGAGAAGGUACAUGAGGAUCACCCAUGUUCCUC | – | – | 18.3 | 25.5 |
| CUUUUGUGAGGAUAUUAGUAGUAAAUAAAUAAAAUUUCUACUGAGAAGGCACAUGAGGAUCACCCAUGUUCCUC | – | – | 31.9 | 182 |
| CUUUUGUGAGGAUAUUAGUAGUUAAUAAAUAAAAUUACUACUGAGAAGGCACAUGAGGAUCACCCAUGUUCCUC | – | – | 31.5 | 226 |
| CUUUUGUGAGGAUAUUCGUAGUAGGGUCAUGGCACUAUUAUGAAGAAGGCACAUGAGGAUCACCCAUGUACCUU | – | – | 15.3 | 26.8 |
| GAAAACAUAGGAUAUACAUGAGGAUCACCCAUGUUAAAAUAAAGAAAGGGAGAAAUAAGUAGAAGGAUGAAAAA | – | – | 33.8 | 34.2 |
| GAACACGGAGGAUAUACAUGAGGAUCACCCAUGUUGAUCCUCAUUAAAAUUGAUAACUGUAGAAGGCCGUGAUA | – | – | 44.8 | 22.2 |
| GAACAUGAGGAUCACCCAUGUUCUCCAGAAGGCCGUACAUUUAAAAGUGGAUGGAUUAGUGUUGCGGAGGAUAUGGAGGUGCAA | 72 | 17.8 | – | – |
| GAACUCGUGAAGGAUAUCCGUACCAAAGCGGCAGGAGAAGGUCACACAUGAGGAUCACCCAUGUGGUACCUCGU | – | – | 30 | 130 |
| GAAUAGGCAGGAUAUACAUGAGGAUCACCCAUGUGCCUGCGAAAGGUACGUUCGAAAGGUAGAAGGGCCUAAAC | – | – | 12.1 | 17.1 |
| GAAUGGGUAGAAGGACAUGAGGAUCACCCAUGUAGUGUGACUAAGGAUAUUAGAGAAGAUUGACGUAAGAAGGUAGAUGUGAGG | – | – | 134 | 117 |
| GAAUUAUUACAGAAGGUGUUUUACAUGAGGAUCACCCAUGUUUUAUUGUUUAAAUUUGUUAUUUACAAGGAUAUGUUCUAUUCU | 27 | 21.9 | – | – |
| GACAAACAUGAGGAUCACCCAUGUUCAGACGAACAAGGAUAUGUGUGGAAACCGUACUAUACAGAAGGUGUCUGUC | 39.7 | 23.8 | – | – |
| GACAGCUCGUGAGGAUAUACAACACUGCUUCGGCAGUGUAUUAAGAUCACAUGAGGAUCACCCAUGUAGAAGGCACGAGCUGAU | – | – | 13.5 | 319 |
| GACAGUGCAAUAAUAAUAAGAUCUACAUGAGGAUCACCCAUGUAGGAUAUCGUCAGGAAUACUGACGAGAAGGACAUAGCACUG | – | – | 13.1 | 15 |
| GACAUACGCGAUCCUUGGACAUGAGGAUCACCCAUGUACCGGAAGGAUAUCCUUCGCAAAAGCUAGGAGAAGGUUCGGUAGGUC | – | – | 26.1 | 86.1 |
| GACAUGGUCCAGAAGGGCUAUUUAUUUAAGUAUUAUUUAGAACAGCAUAGCAGGAUAUGGCUAACAUGAGGAUCACCCAUGUUC | 18.8 | 11.6 | – | – |
| GACAUGGUCCAGAAGGGCUAUUUAUUUAAUUAUUAUUUAGAACAGCAUAGCAGGAUAUGGUUAACAUGAGGAUCACCCAUGUUC | 26.2 | 20.8 | – | – |
| GACGCUAAAGGAUAUACAUGAGGAUCACCCAUGUUGAGGAAGGUUAGAUGAGGAGUAAGUAGAAGGUUAGGCGA | – | – | 38 | 35.6 |
| GACUGCGUUAUGAAGGAUAUCCGCGUCUGGACAUGAGGAUCACCCAUGUAUACUUGGAUCGUGCAGGAGAAGGUCAAGGGUGAUU | 90 | 265 | – | – |

| Sequence | apparent Kd [1] [nM] | apparent Kd [2] [nM] | apparent Kd [3] [nM] | apparent Kd [4] [nM] |
| --- | --- | --- | --- | --- |
| GACUUCUCUGAGGAUAUUGCAUCAUACGAUUUAUAAGAAGGCAGAACAUGAGGAUCACCCAUGUGGGUUUCUAG | – | – | 59 | 108 |
| GACUUGUCAGGAUAUCUUACAUUUGCAUCGUAGUUACCAUUGGAGAAGGGACAUGAGGAUCACCCAUGUUUGGC | – | – | 25.6 | 23.9 |
| GAGAAGGUAGGAUAUACGAAUAAAUAGGGUAGGAAGAAGACACAUGAGGAUCACCCAUGUAGAAGGACCAAGAU | – | – | 18.8 | 38.3 |
| GAGAAGUCAGGAUAUCCAUGGCGGCACUUGCGUGGUGGCGUGGAGAAGGGACAUGAGGAUCACCCAUGUAAAGU | – | – | 49.8 | 39.1 |
| GAGACAUGUGAGAAGGCGCCACACGCGAGUGGGCGAGGAUAUCACAUGAGGAUCACCCAUGUUAGCCCUCGACCGCGACGCGGG | – | – | 10.1 | 47.3 |
| GAGAGAGGGUGAGGAUAUUCAGUAAUAAUGAUAGAAGAAGGCACAGACAUGAGGAUCACCCAUGUGGGAAUAAUCCAGAGAGAG | 182 | 207 | – | – |
| GAGCACUGAUAAUAAUGUAGAAAUACAUGAGGAUCACCCAUGUAGGAUAUCGUCAGGAAUACUGACGAGAAGGACAUACAGUGC | – | – | 15.7 | 25.5 |
| GAGCUAUGAGGAUAUGCAUAUAUACGGAUUCGUGUGGUACUACAUGAGGAUCACCCAUGUAGAAGGCGUGGCUG | – | – | 19 | 20.8 |
| GAGGAGCAAGGAUAUACGAGGAUAGGGAAGGUUGGAGAGUGACAUGAGGAUCACCCAUGUAGAAGGUGCAAGGG | – | – | 114 | 74 |
| GAGGAGUCAGGAUAUCGGGAAAGGUUGAGGAAGAGAAGAAGCGAGAAGGGACAUGAGGAUCACCCAUGUAGAAG | – | – | 52.4 | 47 |
| GAGGAUAGAGGAUAUGCAUAGAUACGGAUUCGUGUAGUACUACAUGAGGAUCACCCAUGUAGAAGGCUGUCCUG | – | – | 14.3 | 22.1 |
| GAGGGACAUGAGGAUCACCCAUGUGGUAAAUUUAAAGGAUAUUAGUGUGGGAAAGUAGGGUAAGAAGGUUGAUUGG | 94.8 | 80.1 | – | – |
| GAGUACUGAGGAUAUACAUGAGGAUCACCCAUGUGUUCCAACUAGGAAUCUAGAAUAUGUAGAAGGCAGUACUG | – | – | 223 | 211 |
| GAGUCGAGUAAUAAAUAAGAUCUACAUGAGGAUCACCCAUGUAAGGAUAUGCAGUGGAAUACACUGCAGAAGGUACAUCUCGAC | – | – | 15.1 | 33.4 |
| GAGUGACAUGAGGAUCACCCAUGUGAGGAUAUCGGACGGACCAAAUUAACAAUAAAUGCGAGAAGGCACAUCGG | – | – | 58.5 | 81.6 |
| GAGUGACAUGAGGAUCACCCAUGUGAGGAUAUCGGACGGACCAAAUUAACAAUAAUUGCGAGAAGGCACAUCGG | – | – | 60.2 | 92.3 |
| GAGUGGAGGUAAGGAUAUAUAAUGAUAAUCACAGUAGAAGGUACUAACAUGAGGAUCACCCAUGUAGGACUAUACCAGAGAGGG | 16.9 | 15.3 | – | – |
| GAGUGGCGAUUAGGAUAUACAGUGAUAAUGAUAGUAGAAGGAAUUGACAUGAGGAUCACCCAUGUAGGACUAAUCCAGAGAGAG | 96.1 | 84.9 | – | – |
| GAGUUACAUGAGGAUCACCCAUGUGGUUGUGGAUAAGGAUAUAUGGUAGGAGGAGGAAUGAUAGAAGGUAUUAGGG | 69 | 45.5 | – | – |
